Eight compounds from ChEMBL document CHEMBL1121554, “Antimalarials. 12. Preparation of carbon isosteres of selected 4-pyridinemethanols as suppressive antimalarials” (1980) can be followed below.

SMILES strings stand for the structures. Activity calls are given as the source filed them.

In assay [1] the test system is Mus musculus. The assay can be described thus: Compound was evaluated for the antimalarial activity against Plasmodium berghei in mice (Mus musculus) at the dose 20 (mg/kg) administered subcutaneously; (A) active. In kind it is functional. An outline of the steps: (§1)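 P. berghei-infected mice, five per dose group; one subcutaneous dose given 72 h after infection. Read-out is the increase in mean survival time over infected controls, counted as active when the increase is at least 100%. Cures are mice alive out of five at 60 days post-infection. Testing was done at Rane Laboratories, University of Miami.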

In assay [2] the test system is Mus musculus. The assay can be described thus: Compound was evaluated for the antimalarial activity against Plasmodium berghei in mice (Mus musculus) at the dose 40 (mg/kg) administered subcutaneously; (C) is the number of mice (Mus musculus) surviving out of five at 60 days post-infection. The assay is classed as functional. The method in brief:
as §1

Assay [3] concerns Mus musculus. The assay can be described thus: Compound was evaluated for the antimalarial activity against Plasmodium berghei in mice (Mus musculus) at the dose 640 (mg/kg) administered subcutaneously; (C) is the number of mice (Mus musculus) surviving out of five at 60 days post-infection. The assay is classed as functional. The method in brief:
as §1

For assay [4], the system named is Mus musculus. The assay is described as follows: Compound was evaluated for the antimalarial activity against Plasmodium berghei in mice (Mus musculus) at the dose 80 (mg/kg) administered subcutaneously; (C) is the number of mice (Mus musculus) surviving out of five at 60 days post-infection. The assay is classed as functional. An outline of the steps: as §1
Assay [5] deals with Mus musculus. The assay is described as follows: Compound was evaluated for the antimalarial activity against Plasmodium berghei in mice (Mus musculus) at the dose 320 (mg/kg) administered subcutaneously; (C) is the number of mice (Mus musculus) surviving out of five at 60 days post-infection. In kind it is functional. An outline of the steps:
as §1

The test system of assay [6] is Mus musculus. The assay can be described thus: Compound was evaluated for the antimalarial activity against Plasmodium berghei in mice (Mus musculus) at the dose 160 (mg/kg) administered subcutaneously; (C) is the number of mice (Mus musculus) surviving out of five at 60 days post-infection. In kind it is functional. The method in brief:
as §1

For assay [7], the system named is Mus musculus. The assay is described as follows: Compound was evaluated for the antimalarial activity against Plasmodium berghei in mice (Mus musculus) at the dose 80 (mg/kg) administered subcutaneously; IA is defined as inactive. In kind it is functional, organism-based.
Assay [8] concerns Mus musculus. The assay is described as follows: Compound was evaluated for the antimalarial activity against Plasmodium berghei in mice (Mus musculus) at the dose 20 (mg/kg) administered subcutaneously. In kind it is functional. The method in brief:
as §1

Assay [9] relates to Mus musculus. The assay is described as follows: Compound was evaluated for the antimalarial activity against Plasmodium berghei in mice (Mus musculus) at the dose 40 (mg/kg) administered subcutaneously. The assay is classed as functional. An outline of the steps:
as §1

Assay [10] relates to Mus musculus. The assay is described as follows: (§2) Compound was evaluated for the antimalarial activity against Plasmodium berghei in mice (Mus musculus) at the dose 80 (mg/kg) administered subcutaneously. In kind it is functional.
Assay [11] deals with Mus musculus. The assay can be described thus: Compound was evaluated for the antimalarial activity against Plasmodium berghei in mice (Mus musculus) at the dose 160 (mg/kg) administered subcutaneously; (A) active. The assay is classed as functional. The method in brief: as §1
Assay [12] relates to Mus musculus. The assay can be described thus: Compound was evaluated for the antimalarial activity against Plasmodium berghei in mice (Mus musculus) at the dose 320 (mg/kg) administered subcutaneously; (A) active. In kind it is functional. An outline of the steps: as §1
The test system of assay [13] is Mus musculus. Described as §2. The assay is classed as functional. The method in brief: as §1
The source holds these as a separate data set.

In assay [14] the test system is Mus musculus. The assay can be described thus: Compound was evaluated for the antimalarial activity against Plasmodium berghei in mice (Mus musculus) at the dose 40 (mg/kg) administered subcutaneously; (A) active. The assay is classed as functional. An outline of the steps:
as §1

Assay [15] relates to Mus musculus. The assay is described as follows: Compound was evaluated for the antimalarial activity against Plasmodium berghei in mice (Mus musculus) at the dose 80 (mg/kg) administered subcutaneous; (A) active. In kind it is functional. An outline of the steps: as §1

Consider `CCCCNCC(O)c1cc(-c2ccc(Cl)cc2)nc(-c2ccc(Cl)cc2)c1` (stereo unspecified), for which, in assay [1], the “Delta MST” value was determined as 10.8 days. In addition, the No. of cures was 1 in assay [2]; 5 in assay [3]; 2 in assay [4]; 5 in assay [5]; 3 in [6].
For `CCCCNCC(O)c1cc(/C=C/c2ccc(C(F)(F)F)cc2)nc(/C=C/c2ccc(C(F)(F)F)cc2)c1` (stereo unspecified), in assay [7], the “Delta MST” value was “inactive”.
As to `CCCCN(CCCC)CC(O)c1cc(/C=C/c2ccc(C(F)(F)F)cc2)nc(/C=C/c2ccc(C(F)(F)F)cc2)c1` (stereo unspecified), the “Delta MST” value in assay [8] was 0.2 days; in [9], 2.9 days. The No. of cures is listed as 5 in assay [3], 2 in assay [10], 5 in [5] and 5 in [6].
Turning to `CCCCN(CCCC)CC(O)c1cc(-c2ccc(Cl)cc2)cc(-c2ccc(Cl)cc2)c1` (stereo unspecified), the “Delta MST” value in assay [11] amounted to 9.7 days; in assay [8], 0.3 days; in assay [12], 13.9 days; in [9], 0.5 days; in assay [13] it was 4.1 days. In addition, in assay [3], the No. of cures came out at 5.
`CCCCNCC(O)c1cc(/C=C/c2ccc(C(F)(F)F)cc2)cc(/C=C/c2ccc(C(F)(F)F)cc2)c1` (stereo unspecified): in assay [7], the “Delta MST” value is “inactive”.
With `CCCCN(CCCC)CC(O)c1cc(-c2ccc(Cl)cc2)nc(-c2ccc(Cl)cc2)c1` (stereo unspecified), the “Delta MST” value in assay [8] turned out to be 2.3 days; in assay [14], 15.7 days. In addition, the No. of cures was determined as 5 in assay [3], 3 in [4], 4 in assay [5] and 3 in assay [6].
Turning to `CCCCNCC(O)c1cc(-c2ccc(Cl)cc2)cc(-c2ccc(Cl)cc2)c1` (stereo unspecified), the entries for the “Delta MST” value in [8] and in assay [9] were 0.5 days and 1.3 days, respectively. Besides, the No. of cures in assay [4] is 3; in assay [5], 5; in assay [6], 5.
For `CCCCN(CCCC)CC(O)c1cc(/C=C/c2ccc(C(F)(F)F)cc2)cc(/C=C/c2ccc(C(F)(F)F)cc2)c1` (stereo unspecified), the “Delta MST” value in [8] came out at 0.5 days; in assay [9] it was 0.5 days; in assay [15] it was 8.1 days. For the same compound, the No. of cures in assay [5] and in assay [6] was 5 in each case.
